Converted amounts (≈) assume the structure as drawn. The source made the active and inactive calls. The rule behind the calls is not given here.
What was measured:
[1] = Cytotoxicity against human HeLa cells after 72 hrs; format: cell-based
[2] = Selectivity index, ratio of CC50 for HeLa cells to IC50 for HRV2 in HeLa cells; format: functional, Homo sapiens
[3] = system: rhinovirus A2; assay: Antiviral activity against HRV2 in HeLa cells; format: functional, organism-based; settings: Rhinovirus A
Method in brief: (§1)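 Cytopathic-effect inhibition assays in HeLa cells infected with pleconaril-sensitive HRV-1A, -2, -14 or -16. Dose-dependent inhibition of virus-induced CPE was measured, and the 50% inhibitory concentration (IC50) was derived.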

[4] = system: Human rhinovirus 1A; assay: Antiviral activity against HRV1A in HeLa cells; format: functional, organism-based; method in brief: as §1
[5] = system: rhinovirus B14; assay: Antiviral activity against HRV14 in HeLa cells; format: functional, organism-based; method in brief: as §1
[6] = system: rhinovirus A16; assay: Antiviral activity against HRV16 in HeLa cells; format: functional, organism-based; method in brief: as §1
[7] = system: rhinovirus A2; assay: Inactivation of HRV2 assessed as reduction in plaque at 2.5 ug/ml after 1 hr; format: functional, organism-based
Method in brief: (§2)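 Direct-inactivation test using a modified plaque-reduction format. HRV-2 was incubated with or without compound at 37 °C for 1 h, and the suspensions were then diluted 100-fold. Residual virus titer was determined by plaque assay on HeLa cells, with pleconaril run as positive control.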

[8] = system: rhinovirus A2; assay: Inhibition of HRV2 absorption on HeLa cells assessed as reduction in plaques at 2.5 ug/ml after 2 hrs; format: functional; settings: Rhinovirus A
[9] = system: rhinovirus A2; assay: Inactivation of HRV2 assessed as reduction in plaque at 0.25 ug/ml after 1 hr; format: functional; design: scale not given: the % may be the effect or the level left; method in brief: as §2
[10] = system: rhinovirus A2; assay: Inhibition of HRV2 absorption on HeLa cells assessed as reduction in plaques at 0.25 ug/ml after 2 hrs; format: functional; settings: Rhinovirus A
[11] = system: rhinovirus A2; assay: Inhibition of HRV2 replication cycle progression; format: functional, organism-based; settings: Rhinovirus A
[12] = system: rhinovirus A16; assay: Inhibition of HRV16 replication cycle progression; format: functional, organism-based; settings: Rhinovirus A
[13] = Selectivity for HRV2 over HRV16; format: functional

With `CC(=O)O[C@H]1CC[C@]2(C)[C@H](CC[C@@](C)(O)[C@@H]2COc2ccc3ccc(=O)oc3c2)C1(C)C` [KELLARIN] the CC50 at 72 h [1] was 15.5 µg/mL (≈ 35 µM), the “Ratio CC50/IC50” value [2] was less than 1 and the IC50 [3] was greater than 15.5 µg/mL. For the same molecule, the Activity [4] was “inactive”, the Activity [5] was “inactive” and the Activity [6] was “inactive”.
In the case of `C/C(=C\COc1ccc2ccc(=O)oc2c1)CCC1C(C)(C)[C@H]2CC[C@]1(C)O2` (some centres not stated) [FARNESIFEROL], the CC50 at 72 h [1] is reported as 7.7 µg/mL (≈ 20.1 µM), the “Ratio CC50/IC50” value [2] is reported as 8.02 and the Activity [7] is reported as “inactive”. The inhibition at 2.5 µg/mL [8] was 35.2%, the IC50 [3] was 0.96 µg/mL (≈ 2.51 µM) and the Activity [4] was “inactive”. The Activity [5] was “inactive” and the Activity [6] was “inactive”.
With `Cc1cc(CCCOc2c(C)cc(-c3noc(C(F)(F)F)n3)cc2C)on1` [PLECONARIL] the CC50 at 72 h [1] was 12.6 µg/mL (≈ 33 µM), the “Ratio CC50/IC50” value [2] was 1260 and the Activity [9] was 84.3%. It also gave an inhibition at 0.25 µg/mL [10] of 100%, an EC50 [11] of 0.04 µM and an EC50 [12] of 0.57 µM. It also gave a Selectivity ratio [13] of 10, an IC50 [3] of 0.01 µg/mL (≈ 0.0262 µM) and an IC50 [4] of 0.02 µg/mL (≈ 0.0524 µM). For the same molecule, the IC50 ([5]; Rhinovirus B) was 0.02 µg/mL (≈ 0.0524 µM) and the IC50 ([6]; Rhinovirus A) was 0.02 µg/mL (≈ 0.0524 µM).
For `C=C1CC[C@@H](O)C(C)(C)C1CC/C(C)=C/COc1ccc2ccc(=O)oc2c1` (some centres not stated) [FARNESIFEROL B], the CC50 at 72 h [1] was 8.2 µg/mL (≈ 21.4 µM), the “Ratio CC50/IC50” value [2] was 8.2 and the IC50 [3] was 1 µg/mL (≈ 2.61 µM). The Activity [4] was “inactive”, the Activity [5] was “inactive” and the Activity [6] was “inactive”.
With `C[C@H]1CC=C2[C@H](CC[C@H](O)C2(C)C)[C@@]1(C)COc1ccc2ccc(=O)oc2c1` [MICROLOBIDENE] the CC50 at 72 h [1] was 10 µg/mL (≈ 26.1 µM), the “Ratio CC50/IC50” value [2] was less than 1 and the IC50 [3] was greater than 10 µg/mL. For the same molecule, the Activity [4] was “inactive”, the Activity [5] was “inactive” and the Activity [6] was “inactive”.

— ChEMBL document CHEMBL1142266, “Structure-based virtual screening for the discovery of natural inhibitors for human rhinovirus coat protein” (J Med Chem, 2008)
